Reference: paper PMC3517974 (ChemMedChem, 2009)

Legend:
[1] = format: in vitro ADME, rat; settings: for log kplasma: hydrolysis constant in rat plasma
[2] = In vitro stability in rat liver S9 fraction with NADPH-regenerating system; format: in vitro ADME; settings: for log kS9: hydrolysis constant in rat liver S9 fraction
How it was run: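 S9 came from male Wistar rat liver (250–300 g), perfused with ice-cold 0.15 M KCl, homogenized 20% w/v in 0.01 M PBS pH 7.4, and spun at 9,000g. It was preincubated 5 min at 37 °C with NADPH-regenerating system (2 mM NADP+, 10 mM G6P, 0.4 U/mL G6PDH, 5 mM MgCl2), 2 mg/mL protein. Test compound was added at 1 µM (1% DMSO). Aliquots were acetonitrile-quenched and analyzed by RP-HPLC; t1/2 from pseudo-first-order constants, mean±SD of three.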

O=C(NC1CCCCC1)Oc1ccc2ccccc2c1 [Compound 13, Cyclohexylcarbamic acid naphthalen-2-yl ester]
log kplasma [1]: −1.57
log kS9 [2]: −0.86

NC(=O)c1cccc(-c2cccc(OC(=O)NC3CCCCC3)c2)c1 [Compound 9, cyclohexylcarbamic acid 3′-carbamoylbiphenyl-3-yl ester]
log kplasma [1]: −1.68
log kS9 [2]: −1.93
half-life at 1 μM ([2]; male, Wistar, rat, liver S9 fraction, pH 7.4, half-life in rat liver S9 fraction, in vitro oxidative metabolism): ~1 h

O=C(NC1CCCCC1)Oc1ccc(-c2ccccc2)cc1 [Compound 12, Cyclohexylcarbamic acid biphenyl-4-yl ester]
log kplasma [1]: −1.50
stability in rat liver S9 relative to regio isomer 1 [2]: 3 fold
log kS9 [2]: −1.44

O=C(NC1CCCCC1)Oc1cccc(-c2ccccc2)c1 [Compound 1]
t1/2,inhib in rat plasma ([1]; coincubation with esterase inhibitor paraoxon 1 mM): 2.38 h
log kplasma [1]: −1.79
log kS9 [2]: −0.94

CCCCNC(=O)Oc1ccc(OCc2ccccc2)cc1 [Compound 8, n-Butylcarbamic acid 4-benzyloxyphenyl ester]
log kplasma [1]: −2.68
log kS9 [2]: −1.00
